Assay outcomes as filed in PubChem BioAssay.
Shown are actives, neighbours in structure and some others; about 4.3% of the full set was active somewhere.
CR mimetic SO – reduction of superoxide in aged yeast, primary screen, HTS; superoxide response (% of plate mean), % at 10 µM; AID 2690, 2010; 330,000 tested, 0.18% active; S. cerevisiae aged cells, superoxide DHE fluorescence; hits give low values;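 active = superoxide response under a set limit, about three screen SD below normal, cut at about 65% in these data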;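 note: yeast aged for seven days with compound at 30 °C before DHE staining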
SR-BI DiI-HDL act – activators of SR-BI mediated DiI-HDL uptake, primary screen, ldlA[mSR-BI] CHO cells, DiI fluorescence. 3 h; 100 = double the neutral-control signal. activation, % at 12.5 µM. 320,000 tested, 0.096% active. AID 504775, 2011;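 active = mean replicate activation of at least 60% and every replicate at or above 60%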
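Assay system: CHO ldlA[mSR-BI] cells, LDL receptor-null, SR-BI overexpressing; medium: Ham's F12 with 0.5% BSA, HEPES 25 mM, pH 7.4; also added: DiI-HDL 10 µg/mL; timing: 3 h uptake period with compound, 37 °C; signal: DiI fluorescence, bottom read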
AHR act – AHR activators, primary screen, cell-based, luminescence, luciferase reporter, human | activation, % at 5 µM | AID 2796, 2010 | 320,000 tested, 2.5% active | AHR-responsive luciferase reporter cells; in the data active = activation above about 47%
Lipid droplet – inhibitors of hepatocyte lipid droplet formation, primary screen, imaging, high-throughput imaging, BODIPY stain | AML12 mouse hepatocytes, oleate lipid droplets | 240,000 tested, 0.4% active | AID 1656, 2009 | inhibition, % at 6.5 µM;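 active = lipid droplet intensity inhibited by at least 50%, with more than 500 cells counted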
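Material: mouse AML12 hepatocyte cell line, fixed after treatment; Timing: compound with oleate, overnight; Technique: high-content imaging of BODIPY-stained droplets and DAPI nuclei; Probe or stimulus: oleate, 100 µM final; Dosing: compound at 6.5 µM only.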
SMARCA2 act – SMARCA2 (BRM) function activators, primary screen, cell-based, luminescence, high throughput; AID 652017, 2013; MG213 cells, MMTV-luciferase reporter, dexamethasone, overnight; 370,000 tested, 1% active; activation, % at 9.1 µM; in the data active = activation above about 7.8%
SR-BI HDL uptake – inhibitors of SR-BI mediated HDL lipid uptake, primary screen, ldlA[mSR-BI] cells, fluorescence, single point | 320,000 tested, 0.96% active | ldlA[mSR-BI] CHO cells, DiI-HDL uptake fluorescence, 3 h | inhibition, % at 12.5 µM | AID 488896, 2010;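 active = mean replicate inhibition of at least 70% and a set share of replicates each scoring 70 or more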
Target sequence (Q61009 whole entry, looked up): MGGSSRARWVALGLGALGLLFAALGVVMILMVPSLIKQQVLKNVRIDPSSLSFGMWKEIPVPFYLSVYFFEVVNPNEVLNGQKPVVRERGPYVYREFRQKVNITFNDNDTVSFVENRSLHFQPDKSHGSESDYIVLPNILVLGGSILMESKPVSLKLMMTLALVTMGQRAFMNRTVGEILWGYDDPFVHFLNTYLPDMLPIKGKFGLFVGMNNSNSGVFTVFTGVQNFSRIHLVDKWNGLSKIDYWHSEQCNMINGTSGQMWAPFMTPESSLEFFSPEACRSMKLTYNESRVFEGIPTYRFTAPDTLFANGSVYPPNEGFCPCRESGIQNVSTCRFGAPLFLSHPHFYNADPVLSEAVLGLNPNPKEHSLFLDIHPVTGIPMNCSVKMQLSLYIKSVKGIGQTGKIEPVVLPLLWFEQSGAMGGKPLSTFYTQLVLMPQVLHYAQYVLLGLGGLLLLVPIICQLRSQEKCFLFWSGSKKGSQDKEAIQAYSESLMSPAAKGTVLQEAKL
Hits are given with their value; i = inactive; nt = not tested or not shown.

SMILES	CR mimetic SO	SR-BI DiI-HDL act	AHR act	Lipid droplet	SMARCA2 act	SR-BI HDL uptake
O=C1CC(c2ccccc2)=Nc2ccccc2N1	i	i	75	i	i	i
COC(=O)[C@]12C[C@H](CC(=O)NCc3cccc(C(F)(F)F)c3)C(=O)N(CCC3=CCCCC3)C1=C[C@H](COCc1ccccc1)O[C@@H]2C	nt	nt	nt	nt	i	nt
Nn1c(SCC(=O)Nc2cc(C(F)(F)F)ccc2Cl)nnc1-c1n[nH]c2c1CCC2	nt	nt	nt	nt	i	nt
CN=C1SC(CC(=O)Nc2ccccc2F)C(=O)N1/N=C/c1ccc(O)c(OC)c1 (configuration not stated)	i	i	i	i	i	74
O=C(N/N=C/c1ccccc1O)c1cccc(C(F)(F)F)c1	i	i	i	i	i	136
Cc1ccc(-c2cc(-c3ccccc3)nc(N/N=C/c3cccnc3)n2)cc1	i	i	63	nt	i	i
CSc1c(CC(=O)Nc2ccccc2)n(C)c2ccccc12	i	i	58.4	i	i	i
O=C(N/N=C/c1sc(N2CCCCC2)nc1-c1cccs1)C1CC1	i	i	67.6	i	i	i
CCCCCCCCN1C(=O)[C@@H](CC(=O)NCc2ccc(OC)c(OC)c2)C[C@@]2(C(=O)OC)C1=C[C@H](COCc1ccccc1)O[C@@H]2C	nt	nt	nt	nt	i	nt
COc1c2occc2c(OC(C)=O)c2c(=O)cc(C)oc12	i	i	54	i	i	i
CC(=O)c1cccc(NC(=S)Nc2cccc3ccccc23)c1	i	i	54.5	i	i	i
CCCCCc1cc(=O)oc2c(C(CCN3CCCC(C)C3)c3cc(OC)c(OC)c(OC)c3)c(OC)cc(OC)c12 (configuration not stated)	i	i	i	i	nt	i
COc1ccc(C(=O)N/N=C/c2c[nH]c3ccccc23)cc1	i	i	56	i	i	i
COc1cc2c(c(OC)c1)C(=O)O[C@H](C)C[C@@H]1O[C@H]1CCCCC(=O)C2	nt	nt	nt	nt	i	nt
CC(=O)O[C@H]1C=C[C@@H](NC(=O)OC(C)(C)C)C1	nt	nt	nt	nt	i	nt
C=CCNc1ccc2c(c1)OC[C@H](Cc1ccccc1)NS2(=O)=O	nt	nt	nt	nt	i	nt
Cn1c(C(=O)N2CCCCCC2)cc2c(=O)n(C)c3ccccc3c21	i	i	i	nt	i	i
O=c1c2c(-c3cccs3)csc2ncn1-c1ccc(Br)cc1	i	i	64.8	nt	i	i
CC(C)CCN(C)C1CCN(C(=O)Nc2ccc3c(c2)OCO3)CC1	nt	nt	nt	nt	i	nt
O=C(Nc1ccc(NC(=O)c2cccs2)cc1Cl)c1ccco1	i	i	i	i	i	i
CCSc1ccccc1C(=O)Nc1ccc([N+](=O)[O-])cc1OC	i	i	i	i	i	84
Cc1ccc(-c2nc3[nH]c(=O)cc(NC(=O)C(C)C)n3n2)cc1	i	i	i	nt	i	i
CC(=O)Nc1cccc(C(=O)N/N=C/c2c[nH]c3ccccc23)c1	i	i	76	i	i	i
Cc1nc(NC(N)=S)sc1C(=O)Nc1ccccc1	i	i	105	nt	i	i
Cc1ncoc1C(=O)N1CCCC(N2CCN(c3cccc(C(F)(F)F)c3)CC2)C1 (configuration not stated)	i	nt	55.1	i	i	i
SMILES	CR mimetic SO	SR-BI DiI-HDL act	AHR act	Lipid droplet	SMARCA2 act	SR-BI HDL uptake
Cc1ccc2ccc(C3C(=O)c4ccccc4C3=O)nc2c1	i	i	58	nt	i	i
c1cncc(Nc2nc(-c3cccnc3)cs2)c1	i	i	50	nt	i	i
COc1ccc(-c2[nH]c(-c3ccc4c(c3)OCO4)nc2-c2ccccc2)cc1	i	i	74	nt	i	i
Cc1cc(C)c[n+](CC(=O)c2ccccc2)c1	i	i	nt	i	i	i
Cc1ccc(-c2nc3ccccc3o2)cc1NC(=S)NC(=O)/C=C/c1ccco1	i	i	i	nt	i	i
O=C1CS/C(=N/N=C/c2c[nH]c3ccccc23)N1	i	nt	78	i	i	nt
CC(C)(C)C(=O)OCc1nc(-c2ccc(F)cc2)cs1	i	i	i	i	7.9	i
O=C(Nc1ccccc1OC(F)F)c1oc2ccccc2c1COc1ccccc1	i	i	49	i	i	i
COc1cc(NC2CCCCC2O)c2nc(-c3ccc(Cl)cc3)ccc2c1 (configuration not stated)	i	i	i	i	i	80
CC(=O)Nc1nccc(-c2cc(-c3ccccc3)no2)n1	i	nt	49.6	i	nt	nt
Cc1cc(C)n(-c2nc3ccccc3nc2Nc2ccc3c(c2)OCO3)n1	i	i	76.1	i	i	i
Cc1cccc(Nc2nc(N)nc(CSc3nccn3C)n2)c1	i	i	75	nt	i	i
Cc1ccc2c(c1)C(CS(=O)(=O)NCC(C)C)NC2 (configuration not stated)	nt	nt	nt	nt	i	nt
Oc1c(C=Nc2cccc3cccnc23)sc2ccccc12	i	nt	58	i	i	nt
CCOC(=O)c1c(C)n(CCOc2ccccc2)c2ccc(O)cc12	i	i	51.0	i	i	i
COc1ccc(NC(=O)c2cc(-c3ccco3)nc3ccccc23)cn1	i	i	70.5	nt	i	i
Fc1cccc(Cl)c1/C=C/c1cnc2ccccc2n1	i	i	66.5	nt	i	i
O=C(Cc1c[nH]c2ccccc12)Nc1ccc(Nc2cccnc2)c(Br)c1	nt	nt	nt	nt	i	nt
Cc1cccc(-n2cc(-c3ccccc3)[nH]c2=S)c1	i	i	i	nt	i	i
Cc1c(Cl)c([N+](=O)[O-])nn1Cc1ccc(C(=O)N/N=C\c2cccc(Br)c2)o1	i	i	55	nt	i	i
CC(Nc1ccc(Cl)cc1)c1cc(Cl)ccc1O (configuration not stated)	i	373	i	i	i	i
CC(C)(C)c1cc[n+](/C(C(=S)Nc2ccccc2F)=C(/[O-])c2ccc3c(c2)OCCO3)cc1	i	i	i	i	i	i
O=C(N/N=C\c1cccc(Cl)c1)c1ccc(Cn2cc(Br)c([N+](=O)[O-])n2)o1	i	i	i	i	i	i
CC(=O)c1cc(-c2ccccc2)n(CC(=O)NCc2ccccc2Cl)c1C	nt	nt	nt	nt	i	nt
Cc1ccc(NC(=O)CC2Nc3ccccc3NC2=O)cc1Cl (configuration not stated)	nt	i	nt	nt	i	i
SMILES	CR mimetic SO	SR-BI DiI-HDL act	AHR act	Lipid droplet	SMARCA2 act	SR-BI HDL uptake
CC1(C)CC(=O)N(CC(=O)N2CCN(c3cccc(C(F)(F)F)c3)CC2)c2ccccc2S1(=O)=O	nt	nt	nt	nt	i	nt
COc1ccc(CCNC(=O)COc2coc(CN3c4ccccc4CC3C)cc2=O)cc1OC (configuration not stated)	i	i	i	nt	i	85
O=C(N/N=C/c1sc2ccccc2c1O)c1ccccc1	i	i	73	i	nt	118
COc1ccc(C/C(C)=N\NC(=O)c2c[nH]c3ccccc23)cc1OC	i	i	52.8	i	i	i
O=C(Nc1nc(=O)c2ccccc2s1)c1ccc(Cl)cc1	i	i	i	i	i	i
COC(=O)[C@]12C[C@H](CC(=O)NCCCCc3ccccc3)C(=O)N(Cc3ccc(Cl)cc3Cl)C1=C[C@H](COCc1ccccc1)O[C@@H]2C	nt	nt	nt	nt	i	nt
O=C(O)C(=O)/C(=C\c1ccccc1)c1ccc2ccccc2n1	i	i	47.6	i	i	i
Cc1cc(=O)oc2c1ccc1oc(/C(=N/O)c3ccccc3)c(C)c12	i	515.6	i	i	i	i
